GSK3 alpha inh – blockers of GSK3A enzyme activity – biochemical, luminescence, cell-free homogeneous, HTS, primary screen; Glycogen synthase kinase-3 alpha (Homo sapiens), P49840; GSK-3 alpha kinase, ADP-Glo luminescence, 60 min; inhibition, % at 10 µM; 0.1% of 320,000 active; AID 2650, 2010;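 active = more than half of replicates show inhibition above 20%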;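 note: GST-tagged GSK-3 alpha with peptide substrate and 25 µM ATP; 0% = DMSO neutral wells and 100% = GW8510 positive control wells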
STK33 inh – inhibitors of purified STK33 kinase, primary screen, biochemical, ADP-Glo luminescence, homogeneous, cell-free; Serine/threonine-protein kinase 33 (Homo sapiens), Q9BYT3; MBP phosphorylation; inhibition, % at 10 µM; 0.073% of 320,000 active; AID 2661, 2010;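 active = inhibition at or above 25%, using the most active replicate where run in duplicate; inactive = inhibition below 25%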
HSV augment – enhancers of HSV replication in host cells, fold increase, host cell viability | HSV replication augmentation in cells | maximum fold increase | 0.005% of 220,000 active | AID 1956, 2009; in the data active = maximum fold increase above about 1.5; tested in PC3 cells
Rce1 inhib – yeast Rce1p protease inhibitors, primary screen, biochemical, fluorescence, cell-free homogeneous; CAAX prenyl protease 2 (Saccharomyces cerevisiae (strain ATCC 204508 / S288c)), Q03530; yeast membranes, quenched prenylated peptide cleavage fluorescence; calls only; 0.27% of 290,000 active;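 active = fall in fluorescence gain of 50% or more versus controls, with final raw signal at or below 3038400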;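 note: plate controls were neutral control wells for no effect and wells lacking membranes for full effect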
Lipid droplet – inhibitors of hepatocyte lipid droplet formation, primary screen, imaging, high-throughput imaging, BODIPY stain; AML12 mouse hepatocytes, oleate lipid droplets; inhibition, % at 6.5 µM; 0.4% of 240,000 active;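 active = lipid droplet intensity inhibited by at least 50%, with more than 500 cells counted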
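Test system: AML12 hepatocytes (mouse); reagent: oleate loading, 100 µM; dosing: one dose, 6.5 µM compound; incubation: overnight exposure; signal: fluorescence imaging, 20x objective, two fields per well; read-out basis: % inhibition of corrected integrated BODIPY droplet signal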
GSK3B inh – human GSK3beta kinase inhibitors, primary screen, biochemical, cell-free homogeneous, HTS | activity score (negative = inhibition), % at 10 µM | Glycogen synthase kinase-3 beta (Homo sapiens), P49841 | AID 2097, 2009 | 0.038% of 300,000 active | GST-GSK3beta kinase, ADP-Glo luminescence, 60 min; active compounds read low;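 active = more than half of replicate wells score below -50%, meaning over 50% inhibition versus plate controls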;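 note: 0% = median DMSO wells and -100% = median GW8510 positive control wells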
Target sequence (P49841 whole entry, looked up): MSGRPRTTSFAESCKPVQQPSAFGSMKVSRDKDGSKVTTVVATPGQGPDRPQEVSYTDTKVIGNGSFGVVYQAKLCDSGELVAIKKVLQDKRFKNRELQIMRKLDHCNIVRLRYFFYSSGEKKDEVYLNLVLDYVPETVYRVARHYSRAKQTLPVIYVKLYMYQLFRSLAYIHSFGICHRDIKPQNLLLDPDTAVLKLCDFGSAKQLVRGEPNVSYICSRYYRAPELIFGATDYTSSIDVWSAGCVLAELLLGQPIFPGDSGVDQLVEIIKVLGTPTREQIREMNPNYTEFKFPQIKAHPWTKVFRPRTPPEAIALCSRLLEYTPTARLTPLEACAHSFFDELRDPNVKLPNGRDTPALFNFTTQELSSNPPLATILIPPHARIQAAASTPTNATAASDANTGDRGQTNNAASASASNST
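Test system – GST-tagged human GSK3beta kinase, cell-free · Incubation – 60 min enzyme reaction, room temperature · Signal – ADP-Glo luminescence · Also added – peptide substrate and ATP at 25 µM · Controls – DMSO neutral wells and GW8510 at 20 µM as positive · Buffer or medium – Tris/MgCl2 kinase buffer · Measure – Luminescence-derived activity versus plate DMSO and GW8510 wells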
Active calls of the source: *; i = inactive; ? = inconclusive; · = no result shown; + = active, no number; ! = not confirmed by another sample. An excerpt weighted towards active compounds, which were near 0.7% of everything screened.

SMILES	GSK3 alpha inh	STK33 inh	HSV augment	Rce1 inhib	Lipid droplet	GSK3B inh
Cc1ccc(-c2nc(CN3CCCCC3)cc(CN3CCCCC3)c2O)cc1	0	0	i	+	3	-5
CC(=O)Nc1cc(OC(C)=O)c2nonc2c1OC(C)=O	68*	2	i	·	·	·
CC(=O)c1ccc(N=Nc2c(C)[nH][nH]c2=O)cc1	26	3	·	i	·	-8
O=C(CN1CCN(c2ncccn2)CC1)N1CCCc2c1c(=O)oc1ccc(O)cc21	0	-1	i	·	2	·
CSc1ccc(CN2CCN(C(C)C)C(CCO)C2)cc1 (stereo unspecified)	-6	-1	i	i	-5	1
Cc1c(C(=O)N2CCCCC2)c(S(=O)(=O)NCCc2ccc(Cl)cc2)c(C)n1C	0	0	·	i	-26	1
Fc1cccc(Nc2ncnc3[nH]ncc23)c1	53*	10	i	i	-9	-27
Cc1ccc(NC(=O)CNC(=O)C2CCCCC2)nc1	0	-1	·	i	·	2
CC1CCN(C2=C(NS(=O)(=O)c3ccc(Cl)cc3)C(=O)c3ccccc3C2=O)CC1	-3	1	i	i	70*	3
CCN(CC)Cc1c(C(=O)N/N=C/c2ccccn2)nnn1-c1nonc1N	60*	1	·	i	-10	-54*
N#Cc1c(N2CCN(C(=O)c3ccccc3)CC2)nc(-c2ccccc2)c2c1CCCC2	8	-1	i	+	-31	2
Cc1ccc(C(=O)CSc2nnc(-c3ccco3)n2CC2CCCO2)cc1 (stereo unspecified)	3	2	i	i	-10	-1
CC(=C/c1ccco1)/C=N/NC(=O)c1nnn(-c2nonc2N)c1CN(C)C	59*	-1	i	i	23	3
CC(=O)Oc1ccc2occ(C(=O)c3cccs3)c2c1	43	0	i	i	·	-17
O=S(=O)(NCc1ccc(F)cc1)c1ccccc1Br	1	0	·	·	·	·
N=c1oc2cc(O)ccc2cc1C(=O)Nc1nc2ccccc2s1	4	2	i	+	16	-2
O=C1/C(=C/c2ccc3c(c2)OCO3)Oc2cc(OCC(=O)N3CCC[C@H]3C(=O)O)ccc21	59*	5	·	i	·	1
O=C(CN1C(=O)COc2ccccc2C1=O)c1ccc2c(c1)OCCO2	-1	-1	·	i	-24	5
Cc1ccc(NS(=O)(=O)c2ccc3c(c2)C(=O)c2ccccc2C3=O)c(C)c1	-3	-3	i	·	-8	·
COC(=O)/C=c1\sc2ncnn2c1=O	-2	2	i	i	4	0
c1ccc(C[n+]2cccc3c4ccccc4ccc32)cc1	-1	-1	i	+	·	0
CCc1ccc(Nc2n[n+](-c3ccccc3)c(/C=C/c3ccccc3)s2)cc1	-2	0	·	+	·	3
CCN(CC)Cc1c(O)ccc2c(=O)c(-c3ccccc3OC)coc12	1	-1	·	+	-5	-3
COc1ccccc1NS(=O)(=O)c1cccc(-n2c(O)c(C=Nc3ccccc3C(=O)O)c3ccccc3c2=O)c1	-4	2	i	i	52*	0
O=C(CSc1nnc(SCc2ccccc2)s1)N/N=C/c1ccc(C(=O)O)cc1	53*	-1	i	i	2	-16
SMILES	GSK3 alpha inh	STK33 inh	HSV augment	Rce1 inhib	Lipid droplet	GSK3B inh
CCOC(=O)COc1cccc(C2NC(=O)c3ccccc3O2)c1 (stereo unspecified)	-2	2	·	i	2	0
COc1ccc(-c2cc(=O)oc3cc(OCC(=O)NCC4CCC(C(=O)O)CC4)ccc23)cc1 (stereo unspecified)	0	2	·	i	·	2
COc1ccccc1C1(O)CCN(CC(=O)Nc2nc(-c3ccccc3)cs2)CC1	-5	2	i	i	89*	-1
CN1CC(C(=O)O)Cc2c1ccc1ccccc21 (stereo unspecified)	-5	0	i	+	2	2
CC1=C(C(=O)OC(C)C)C(c2c[nH]c3ccccc23)n2ncnc2N1 (stereo unspecified)	93*	1	i	i	·	0
Cc1ccc(NC(=O)CN2CCN(C)CC2)cc1S(=O)(=O)N1CCOCC1	-1	-1	·	i	·	0
COc1ccc(C(=O)C2CCCN(Cc3c[nH]c4ccccc34)C2)c(OC)c1 (stereo unspecified)	2	1	i	i	-22	2
CCN(CC)CCCNC(=O)c1cc2c(-c3ccc(Cl)cc3)nn(C)c2s1	8	4	i	?	·	-4
COc1cccc(CN2CC(C(=O)NC3CCCCCC3)CCC2=O)c1 (stereo unspecified)	-1	0	·	i	-3	2
CC(C)(C)OC(=O)N1CSC[C@H]1C(=O)NC[C@H](CC(=O)O)c1ccc(Cl)cc1	0	-1	·	i	2	-2
O=C(O)c1cc2c(ccc3ccccc32)oc1=O	-2	0	i	+	12	3
Cc1ccc(CNC(=O)CNS(=O)(=O)c2ccc3c(c2)C(C)(C)C(=O)N3C)cc1	-7	0	·	i	7	2
O=C(O)C1CCN(C(=O)c2cccc3ccccc23)CC1	2	0	·	i	-3	3
CCOc1ccc(N(CC(=O)NC2CC3CCC2C3)S(=O)(=O)c2ccccc2)cc1 (stereo unspecified)	-2	0	·	+	-10	-3
O=C1c2cccc(OCC(=O)N3N=C(c4cccs4)CC3c3ccc(F)cc3)c2CCN1Cc1cccnc1 (stereo unspecified)	-3	0	i	+	-8	-1
O=C(c1cccnc1)N1N=C(c2cccs2)CC1c1ccc(F)cc1 (stereo unspecified)	0	-1	i	i	1	-6
COc1ccc(C)cc1NC(=O)CN1C(=O)COc2ccc(S(=O)(=O)N3CCOCC3)cc21	0	-2	·	+	-2	-1
CC(CCc1ccccc1)NC(=O)C(C)OC(=O)c1ccco1 (stereo unspecified)	-2	-1	·	i	·	4
Cc1c2c(n3c(nc4ccccc43)c1C#N)N(CCCN(C)C)CC2	22	-1	i	+	33	-9

Screening results: PubChem, several laboratories
